The record followed here is ChEMBL document CHEMBL1687796, “Synthesis and spectrum of the neoglycoside ACHN-490” (2010).

Holding throughout (type): functional
One test deals with Serratia sp. Briefly: Antibacterial activity against Serratia spp. by broth microdilution method. The note with it: Serratia sp. (in: enterobacteria). The method, boiled down: (§1)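 MICs were determined by CLSI broth microdilution against clinical isolate panels that included aminoglycoside-resistant isolates. […] MIC90 was derived per group and not calculated when n was <10. Imipenem, ceftobiprole, ciprofloxacin and tigecycline MICs were also determined for the resistant isolates.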
In general terms: Broth dilution looks for growth in wells or tubes with falling amounts of substance.

Another test deals with Klebsiella sp. Briefly: Antibacterial activity against Klebsiella spp. by broth microdilution method. The method, boiled down:
as §1

A further test concerns Acinetobacter sp. Briefly: Antibacterial activity against Acinetobacter spp. by broth microdilution method. The method in brief: as §1
The test system of the next test is Pseudomonas aeruginosa. Briefly: Antibacterial activity against Pseudomonas aeruginosa by broth microdilution method. The method in brief: as §1
Test [1] in a line: Antibacterial activity against indole positive Proteae by broth microdilution method. The method, boiled down: as §1
For the next test, the system named is Citrobacter. Briefly: Antibacterial activity against Citrobacter spp. by broth microdilution method. The method, boiled down:
as §1

Another test deals with Escherichia coli. The test is described as follows: Antibacterial activity against Escherichia coli by broth microdilution method. The method in brief:
as §1

A further test has as its system Proteus mirabilis. The test is described as follows: Antibacterial activity against Proteus mirabilis by broth microdilution method. The method in brief:
as §1

A further test relates to Enterobacter sp. The test is described as follows: Antibacterial activity against Enterobacter spp. by broth microdilution method. The method, boiled down: as §1

The structures appear in SMILES notation. Values after ≈ are worked out from the molar mass of the structure shown. Bounds are passed on as bounds.

In general, MIC50 refers to the lowest concentration that inhibits either 50% of growth or 50% of the strains tested, depending on the study. One may read the MIC90 as an inhibitory concentration at the 90% level, which refers to growth in some studies and to a panel of isolates in others. The low end stands for higher susceptibility, the high end for lower susceptibility. With `C[C@@H](O)[C@H]1C(=O)N2C(C(=O)O)=C(SCCNC=N)C[C@H]12` [IMIPENEM ANHYDROUS], the MIC50 with Serratia sp. came to 1 µg/mL (≈ 3.34 µM); with Klebsiella sp., 0.25 µg/mL (≈ 0.835 µM); against Acinetobacter sp., 2 µg/mL (≈ 6.68 µM); with Pseudomonas aeruginosa, 4 µg/mL (≈ 13.4 µM); in test [1], 1 µg/mL (≈ 3.34 µM); against Citrobacter, 0.5 µg/mL (≈ 1.67 µM). In addition, the MIC50 in the test with Escherichia coli amounted to 0.125 µg/mL (≈ 0.418 µM); against Proteus mirabilis, 4 µg/mL (≈ 13.4 µM); in the test on Enterobacter sp., 1 µg/mL (≈ 3.34 µM). Further, the MIC90 in the test with Klebsiella sp. is above 16 µg/mL; against Acinetobacter sp. it was above 16 µg/mL; in the test on Pseudomonas aeruginosa it was 16 µg/mL (≈ 53.4 µM); with Escherichia coli, 0.25 µg/mL (≈ 0.835 µM); with Proteus mirabilis it was 8 µg/mL (≈ 26.7 µM); with Enterobacter sp., 4 µg/mL (≈ 13.4 µM).
